Screening results as filed in PubChem.
Rows were chosen to be rich in hits. Some 3.2% of all compounds tested hit in one or more screens of this group.
Plk1 PBD FP – Plk1 polo box domain binding inhibitors, primary screen, biochemical, fluorescence polarization; Serine/threonine-protein kinase PLK1 (Homo sapiens), P53350; Plk1 PBD phosphopeptide binding; inhibition, %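 (tested at about 20 µM)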; 97,000 tested, 0.13% active; AID 693, 2007; in the data active = inhibition above about 34%, passing the limit was not always enough
Target sequence (P53350 whole entry, looked up, the tested form may be a part): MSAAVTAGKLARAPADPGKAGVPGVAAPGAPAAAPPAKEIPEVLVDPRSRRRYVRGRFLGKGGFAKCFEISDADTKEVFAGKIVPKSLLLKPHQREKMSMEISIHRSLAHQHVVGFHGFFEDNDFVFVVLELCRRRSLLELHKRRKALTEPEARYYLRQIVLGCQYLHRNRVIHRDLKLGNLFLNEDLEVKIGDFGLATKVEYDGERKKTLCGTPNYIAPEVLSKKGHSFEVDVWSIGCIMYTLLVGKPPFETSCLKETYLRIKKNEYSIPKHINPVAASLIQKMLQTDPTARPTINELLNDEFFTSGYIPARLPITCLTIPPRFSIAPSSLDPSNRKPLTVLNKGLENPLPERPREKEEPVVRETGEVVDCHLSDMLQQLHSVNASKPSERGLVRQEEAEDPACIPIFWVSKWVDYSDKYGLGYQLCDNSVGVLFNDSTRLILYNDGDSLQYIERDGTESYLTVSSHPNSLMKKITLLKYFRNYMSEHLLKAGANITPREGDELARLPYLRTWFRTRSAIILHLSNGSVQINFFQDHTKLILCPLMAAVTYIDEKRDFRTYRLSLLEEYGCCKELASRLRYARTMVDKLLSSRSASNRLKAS
PLK1 kinase inh – human PLK1 kinase inhibitors, primary screen, biochemical, TR-FRET. 97,000 tested, 0.53% active. Serine/threonine-protein kinase PLK1 (Homo sapiens), P53350. AID 619, 2007. recombinant PLK1 kinase, TR-FRET peptide phosphorylation. inhibition, % at 10 µM;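 active = inhibition of 50% or more in the single-concentration screen; inactive = inhibition below 50%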;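 also: 0% = DMSO max control and 100% = H-89 dihydrochloride min control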
HIV Rev-RRE inh – HIV-1 Rev-RRE binding inhibitors, primary screen, biochemical, FRET, protein-RNA interaction; Rev peptide-RRE RNA binding; P05866; 97,000 tested, 0.79% active; inhibition, % at 8 µM;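 active = inhibition above the screen-wide mean plus 3 SD, cut at about 35% in these data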;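 also: 0% = median DMSO wells and 100% = median Neomycin B control wells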
Target sequence (P05866 whole entry, looked up): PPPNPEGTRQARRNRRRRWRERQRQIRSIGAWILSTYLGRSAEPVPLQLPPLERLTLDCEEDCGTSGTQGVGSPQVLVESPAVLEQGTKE
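System: Cy5-labelled duplex RRE RNA binding fluorescein-labelled HIV Rev peptide; Signal: fluorescein-to-Cy5 FRET, 480 nm excitation; Also added: labelled Rev peptide; Compound: one concentration, 8 µM nominal; Buffer or medium: HEPES pH 7.5 salt buffer with EDTA; Read-out: % inhibition of FRET ratio versus controls; Schedule: 5 min preincubation and 15 min binding, 25 °C.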
EphB4 ephrin blk – EphB4-ephrin-B2 interaction antagonists, primary screen, biochemical, TNYL-RAW peptide probe, fluorescence polarization; inhibition, % at 7 µM; 97,000 tested, 0.15% active; EphB4 LBD / TNYL-RAW-Alexa532 peptide; AID 720, 2007;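 active = inhibition above the screen-wide mean inhibition plus 3 SD, cut at about 15% in these data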;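 also: 0% = DMSO wells and 100% = excess unlabeled TNYL-RAW peptide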
DAT uptake mod – changed hDAT dopamine uptake under cocaine IC80, either direction, primary screen, cocaine antagonist project, cell-based, LLC-PK1 hDAT, [14C]-dopamine uptake, MLSMR | 110,000 tested, 1.3% active | B-score at 10 µM | LLC-PK1 hDAT cells, [14C]-dopamine uptake with cocaine IC80; actives deviate in either direction;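 active = Z score or B-score, a plate-position-corrected score, falls beyond the plate's 99.7% confidence bounds, in either direction; inactive = both scores lie inside the 99.7% bounds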;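 also: scored against the spread of the other compound wells on the same plate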
FAK blocker – FAK kinase inhibitors, primary screen, biochemical; Focal adhesion kinase 1 (Homo sapiens), Q05397; biochemical FAK kinase activity assay; inhibition, %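 (tested at 7 µM)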; 97,000 tested, 0.84% active; AID 727, 2007; in the data active = inhibition above about 19%;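 also: 0% = DMSO and 100% = reference compound high control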
* marks the source's active call; other numbers are inactive results; [ ] = remark or other dose.

Screening CCCCOC(=O)CSc1nnc(N)s1 returned Plk1 PBD FP 4.9, PLK1 kinase inh -0.8, HIV Rev-RRE inh 1.6, EphB4 ephrin blk -5.0, DAT uptake mod -2.4* and FAK blocker -0.7.
O=C(Nc1nnc(C2CC2)s1)C1Cc2ccccc2CN1S(=O)(=O)c1ccccc1F (stereo unspecified) was read as Plk1 PBD FP -3.3, PLK1 kinase inh -8.7, HIV Rev-RRE inh 7.6, EphB4 ephrin blk -5.0, DAT uptake mod -0.54 and FAK blocker 0.3.
COc1ccc(NC(=O)NCCN2CCc3ccccc3C2)cc1 was read as Plk1 PBD FP -1.1, PLK1 kinase inh -8.4, HIV Rev-RRE inh -1.2, EphB4 ephrin blk -0.2, DAT uptake mod 0.0326 and FAK blocker 1.3.
Cc1cccc2cc3c(N)c(C(=O)N4CCOCC4)sc3nc12 was read as Plk1 PBD FP 4.1, PLK1 kinase inh -2.8, HIV Rev-RRE inh 50.0*, EphB4 ephrin blk -2.8, DAT uptake mod 1.14 and FAK blocker 1.0.
CCCCn1c(/N=C/c2ccc(N(C)C)cc2)nc2ccccc21 was read as Plk1 PBD FP -17.0, PLK1 kinase inh -32.8, HIV Rev-RRE inh 36.5*, EphB4 ephrin blk -12.4, DAT uptake mod 0.261 and FAK blocker -0.3.
`O=C(c1ccccn1)N(Cc1cc2ccccc2[nH]c1=O)C1CCCCC1` gave Plk1 PBD FP 9.0, PLK1 kinase inh -9.5, HIV Rev-RRE inh -1.3, EphB4 ephrin blk -5.1, DAT uptake mod 2.9* and FAK blocker 0.6.
For COC(=O)c1ccc(C(=O)OC)c(NC(=O)CSCc2ccc(Br)cc2)c1 the results were Plk1 PBD FP 0.6, PLK1 kinase inh -15.1, HIV Rev-RRE inh 3.0, EphB4 ephrin blk -4.4, DAT uptake mod -0.0936 and FAK blocker -0.4.
Screening COc1cc2[nH]c(=O)n(CCC(=O)N3CCN(c4cccc(C)c4C)CC3)c(=O)c2cc1OC returned Plk1 PBD FP -4.8, PLK1 kinase inh -3.4, HIV Rev-RRE inh -4.6, EphB4 ephrin blk -6.3, DAT uptake mod 1.28 and FAK blocker 0.5.
Screening O=C(/C=C/c1ccccc1Cl)NCc1ccccc1 returned Plk1 PBD FP 0.1, PLK1 kinase inh -8.9, HIV Rev-RRE inh 4.0, EphB4 ephrin blk 15.6*, DAT uptake mod 0.307 and FAK blocker -0.1.
Screening COc1cc(/C=N/NC(=O)CCc2c(C)n[nH]c2C)ccc1O returned Plk1 PBD FP 8.3, PLK1 kinase inh -8.2, HIV Rev-RRE inh 7.1, EphB4 ephrin blk 0.6, DAT uptake mod -9.44* and FAK blocker 0.6.
For CCSC1=N/C(=C\c2ccc(-c3ccccc3[N+](=O)[O-])o2)C(=O)S1 the results were Plk1 PBD FP -11.9, PLK1 kinase inh -8.2, HIV Rev-RRE inh 53.9*, EphB4 ephrin blk 3.1, DAT uptake mod -0.822 and FAK blocker -3.1.
Screening CCOC(=O)c1c(Nc2ccc(Cl)cc2)sc(/C=C2\C=Nc3ccccc32)c1O returned Plk1 PBD FP 16.5, PLK1 kinase inh -8.2, HIV Rev-RRE inh 40.5*, EphB4 ephrin blk -12.2, DAT uptake mod 0.0166 and FAK blocker 1.0.
Screening Cc1cc(C(=O)COC(=O)C2=NNC(=O)CC2)c(C)n1-c1cccc(C(F)(F)F)c1 returned Plk1 PBD FP -0.2, PLK1 kinase inh -1.4, HIV Rev-RRE inh 2.8, EphB4 ephrin blk 4.2, DAT uptake mod -0.342 and FAK blocker -0.6.
Screening CCc1cc2c(=O)c(Oc3ccccc3)c(C)oc2cc1O returned Plk1 PBD FP 11.8, PLK1 kinase inh -4.5, HIV Rev-RRE inh 5.1, EphB4 ephrin blk -7.3, DAT uptake mod -2.48* and FAK blocker -1.1.
CCCCNS(=O)(=O)C1CCS(=O)(=O)C1 (stereo unspecified) was read as Plk1 PBD FP 15.3, PLK1 kinase inh -1.4, HIV Rev-RRE inh 8.9, EphB4 ephrin blk -1.4, DAT uptake mod -0.518 and FAK blocker 0.2.
Screening COC(C[C@@H](O)C[C@H](O)COCc1ccccc1)OC returned DAT uptake mod -0.0914.
Screening COc1ccccc1N1CCN(C(c2ccc(F)cc2)c2nnnn2C(C)C)CC1 (stereo unspecified) returned DAT uptake mod -0.0597.
For Cc1[nH]c2ccccc2c1SCc1ccccc1 the results were DAT uptake mod -2.68*.
`O=C(Cn1nnc2ccccc21)NCc1ccccc1` gave Plk1 PBD FP 12.0, PLK1 kinase inh -8.3, HIV Rev-RRE inh 3.6, EphB4 ephrin blk 9.9, DAT uptake mod -8.52* and FAK blocker -0.1.
CSc1nnc(-c2ccco2)c(-c2ccco2)n1 was read as Plk1 PBD FP -10.6, PLK1 kinase inh 0.6, HIV Rev-RRE inh 3.9, EphB4 ephrin blk 6.9, DAT uptake mod -2.26 and FAK blocker 8.0.
For COc1cccc(NC(=O)CSc2nc3c(c(-c4ccco4)c2C#N)CCCC3)c1 the results were Plk1 PBD FP -25.5, PLK1 kinase inh 3.1, HIV Rev-RRE inh 3.9, EphB4 ephrin blk 2.4, DAT uptake mod -0.388 and FAK blocker -1.4.
`O=C(Nc1nc2c(s1)CN(Cc1ccccc1)CC2)c1cccc(S(=O)(=O)N2CCc3ccccc32)c1` gave Plk1 PBD FP 12.7, PLK1 kinase inh -5.9, HIV Rev-RRE inh 121.9*[fluorescence artefact?], EphB4 ephrin blk -5.8, DAT uptake mod -1.24 and FAK blocker -14.1.
For CN(C)c1ccc(/C=N/n2ncc3ccccc32)cc1 the results were DAT uptake mod 0.917.
For CCN(CC)S(=O)(=O)c1ccc(NC(=O)C(C)N(c2ccccc2)S(C)(=O)=O)cc1 (stereo unspecified) the results were Plk1 PBD FP 3.8, PLK1 kinase inh -14.2, HIV Rev-RRE inh 7.2, EphB4 ephrin blk 1.2, DAT uptake mod 2.53* and FAK blocker 2.1.
For COc1cccc(CNC(=O)C2=C(C)C(=O)OC23CCC(C)CC3)c1 (stereo unspecified) the results were Plk1 PBD FP -14.2, PLK1 kinase inh -4.4, HIV Rev-RRE inh 3.2, EphB4 ephrin blk 2.2, DAT uptake mod -0.211 and FAK blocker 0.7.
COc1ccc(OC)c(S(=O)(=O)Nc2cccc(F)c2)c1 was read as Plk1 PBD FP 17.0, PLK1 kinase inh -38.4, HIV Rev-RRE inh 2.6, EphB4 ephrin blk 5.5, DAT uptake mod -0.204 and FAK blocker -0.2.
